Laboratory results: ChEMBL document CHEMBL4837188, “Identification of Novel Tricyclic Benzo[1,3]oxazinyloxazolidinones as Potent Antibacterial Agents with Excellent Pharmacokinetic Profiles against Drug-Resistant Pathogens” (J Med Chem, 2021)
In brackets after ≈: the same amount, converted by molar mass.

Legend:
[1] = tested on: Mycobacterium tuberculosis; assay: Antitubercular activity against Mycobacterium tuberculosis H37Rv assessed as inhibition of bacterial growth incubated for 7 days by MABA; assay type: functional; conditions: time 7 day, 168 h
Procedure, shortened: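 Microplate alamar blue assay. H37Rv or clinical isolates were grown to late log phase in 7H9 broth with glycerol, Tween 80 and ADC, then 2 × 10⁵ CFU added to two-fold dilutions. Final range 32–0.5 μg/mL, lowered to 2–0.016 μg/mL for active compounds. 37 °C, 7 days, then alamar blue 16 h. Fluorescence 530/590 nm. MIC is the lowest concentration giving ≥90% reduction; INH and RFP were controls.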

Staphylococcus aureus [2] = assay: Antibacterial activity against Staphylococcus aureus ATCC 29213 assessed as inhibition of bacterial growth incubated for 18 hrs by broth microdilution method; assay type: functional
Procedure, shortened: (§1)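 Broth microdilution in 96-well plates. Media: cation-adjusted Mueller−Hinton broth for S. aureus, brain heart infusion for VRE, Mueller−Hinton broth for the other strains. Incubated at 37 °C for 18 h, then A600 read. Percent growth inhibition calculated against 1% DMSO vehicle.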

Bacillus subtilis = assay: Antibacterial activity against Bacillus subtilis 168 assessed as inhibition of bacterial growth incubated for 18 hrs by broth microdilution method; assay type: functional; procedure, shortened: as §1
Escherichia coli = assay: Antibacterial activity against Escherichia coli 25922 assessed as inhibition of bacterial growth incubated for 18 hrs by broth microdilution method; assay type: functional; conditions: ATCC 25922; procedure, shortened: as §1
Enterococcus faecium [3] = assay: Antibacterial activity against Enterococcus faecium ATCC 49624 assessed as bacterial growth inhibition after 18 hrs by broth microdilution method; assay type: functional; procedure, shortened: as §1
Enterococcus faecium [4] = assay: Antibacterial activity against linezolid resistant Enterococcus faecium 13549 assessed as bacterial growth inhibition after 18 hrs by broth microdilution method; assay type: functional
Staphylococcus capitis = assay: Antibacterial activity against linezolid resistant Staphylococcus capitis assessed as bacterial growth inhibition after 18 hrs by broth microdilution method; assay type: functional
[5] = tested on: Staphylococcus epidermidis; assay: Antibacterial activity against methicillin resistant Staphylococcus epidermidis assessed as bacterial growth inhibition after 18 hrs by broth microdilution method; assay type: functional
Staphylococcus aureus [6] = assay: Antibacterial activity against vancomycin intermediate Staphylococcus aureus assessed as bacterial growth inhibition after 18 hrs by broth microdilution method; assay type: functional
Enterococcus = assay: Antibacterial activity against vancomycin resistant Enterococcus assessed as bacterial growth inhibition after 18 hrs by broth microdilution method; assay type: functional
[7] = Metabolic stability in CD-1 mouse liver microsomes assessed as substrate remaining in presence of NADPH incubated for 30 mins by LC-MS analysis; assay type: ADME, Microsome; conditions: read-out: Stabilty
Procedure, shortened: (§2)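 Microsomes from male CD-1 mouse or pooled human, 1 mg/mL protein in 0.05 M phosphate buffer pH 7.4. Compound at final 0.1 μM with DMSO cosolvent. Incubated at 37 °C with 1 mM NADPH, or with buffer in place of NADPH. Sampled at 0 and 30 min and quenched with acetonitrile. LC−MS measurement; substrate remaining at 30 min normalized to time zero.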

[8] = Metabolic stability in CD-1 mouse liver microsomes incubated for 30 mins by LC-MS analysis; assay type: ADME, Microsome; procedure, shortened: as §2
[9] = Metabolic stability in pooled human liver microsomes assessed as substrate remaining in presence of NADPH incubated for 30 mins by LC-MS analysis; assay type: ADME, Microsome; conditions: read-out: Stabilty; procedure, shortened: as §2
[10] = Metabolic stability in pooled human liver microsomes incubated for 30 mins by LC-MS analysis; assay type: ADME, Microsome; conditions: read-out: Stabilty; procedure, shortened: as §2
Staphylococcus aureus [11] = assay: Antibacterial activity against methicillin resistant Staphylococcus aureus assessed as bacterial growth inhibition after 18 hrs by broth microdilution method; assay type: functional
Enterococcus faecalis [12] = assay: Antibacterial activity against Enterococcus faecalis ATCC 29212 assessed as bacterial growth inhibition after 18 hrs by broth microdilution method; assay type: functional; procedure, shortened: as §1
Enterococcus faecalis [13] = assay: Antibacterial activity against linezolid resistant Enterococcus faecalis assessed as bacterial growth inhibition after 18 hrs by broth microdilution method; assay type: functional
[14] = Mycobacterium tuberculosis, H37Rv, read-out: MIC

Row | SMILES | MIC [1, 14] | MIC (Staphylococcus aureus [2]) | MIC (Bacillus subtilis) | MIC (Escherichia coli) | also measured
1 | CC(=O)NCC1OC(=O)N2Cc3cc(-c4ccc(C#N)nc4)c(F)cc3OC12 (racemic; cis) |  |  |  |  | MIC [1]: 15.51 µg/mL (≈ 40.6 µM)
2 | Cn1nnc(-c2ccc(-c3cc4c(cc3F)O[C@H]3[C@H](CN)OC(=O)N3C4)cn2)n1 | 0.47 µg/mL (≈ 1.18 µM) | 32 µg/mL (≈ 80.5 µM) | > 64 µg/mL | > 64 µg/mL | 
3 | CC(=O)NC[C@H]1CN(c2ccc(N3CCOCC3)c(F)c2)C(=O)O1 [LINEZOLID] | 0.88 µg/mL (≈ 2.61 µM) | 0.125 µg/mL (≈ 0.371 µM) | 0.25 µg/mL (≈ 0.741 µM) | > 64 µg/mL | MIC (Enterococcus faecium [3]): 2 µg/mL (≈ 5.93 µM); MIC (Enterococcus faecium [4]): 8 µg/mL (≈ 23.7 µM); MIC (Staphylococcus capitis): ≥ 16 µg/mL
4 | CN[C@H](CC(C)C)C(=O)N[C@H]1C(=O)N[C@@H](CC(N)=O)C(=O)N[C@H]2C(=O)N[C@H]3C(=O)N[C@H](C(=O)N[C@H](C(=O)O)c4cc(O)cc(O)c4-c4cc3ccc4O)[C@H](O)c3ccc(c(Cl)c3)Oc3cc2cc(c3O[C@@H]2O[C@H](CO)[C@@H](O)[C@H](O)[C@H]2O[C@H]2C[C@](C)(N)[C@H](O)[C@H](C)O2)Oc2ccc(cc2Cl)[C@H]1O [VANCOMYCIN] |  |  | 0.25 µg/mL (≈ 0.173 µM) | 64 µg/mL (≈ 44.2 µM) | MIC [5]: < 2 µg/mL; MIC (Staphylococcus aureus [6]): > 32 µg/mL; MIC (Enterococcus): > 32 µg/mL
5 | CC(=O)NC[C@@H]1OC(=O)N2c3cc(F)c(Br)cc3OC[C@@H]12 |  |  |  |  | remaining at 0.5 h [7]: 73.4%; Stabilty ([8]; mouse, microsomes, 0.5 h): 125%; remaining at 0.5 h [9]: 71.4%; remaining at 0.5 h [10]: 110%
6 | CC(=O)NC[C@H]1OC(=O)N2Cc3cc(-c4ccc(C#N)nc4)c(F)cc3O[C@H]12 | > 32 µg/mL | > 64 µg/mL |  |  | 
7 | CC(=O)NC[C@@H]1OC(=O)N2Cc3cc(Br)c(F)cc3O[C@@H]12 |  |  |  |  | remaining at 0.5 h [7]: 105%; remaining at 0.5 h ([8]; CD-1, mouse, liver microsomes, read-out: Stabilty): 102%; remaining at 0.5 h [9]: 111%; remaining at 0.5 h [10]: 93.8%
8 | CC(=O)NC[C@@H]1OC(=O)N2Cc3cc(N4CCOCC4)c(F)cc3O[C@@H]12 | 31.7 µg/mL (≈ 86.8 µM) | 2 µg/mL (≈ 5.47 µM) | 8 µg/mL (≈ 21.9 µM) | > 64 µg/mL | 
9 | CC(=O)NC[C@@H]1OC(=O)N2Cc3cc(N4CCOCC4)ccc3O[C@@H]12 | > 32 µg/mL |  |  |  | 
10 | N#Cc1ccc(-c2cc3c(cc2F)CN2C(=O)O[C@@H](CN)[C@@H]2O3)cn1 (racemic) | > 32 µg/mL | > 64 µg/mL | > 64 µg/mL | > 64 µg/mL | 
11 | CC(=O)NC[C@@H]1OC(=O)N2Cc3cc(-c4ccc(C#N)nc4)ccc3O[C@@H]12 | 12.2 µg/mL (≈ 33.6 µM) | 0.5 µg/mL (≈ 1.37 µM) | 1 µg/mL (≈ 2.74 µM) | > 64 µg/mL | 
12 | CC(=O)NCC1OC(=O)N2Cc3cc(-c4ccc(C#N)nc4)c(F)cc3OC12 (racemic; trans) |  |  |  |  | MIC [1]: 1.58 µg/mL (≈ 4.13 µM)
13 | NC[C@@H]1OC(=O)N2Cc3cc(F)c(N4CCOCC4)cc3O[C@@H]12 (racemic) | > 32 µg/mL |  |  |  | 
14 | CC1(C)S[C@@H]2[C@H](NC(=O)[C@H](N)c3ccccc3)C(=O)N2[C@H]1C(=O)O [AMPICILLIN] |  | 0.25 µg/mL (≈ 0.715 µM) | 0.25 µg/mL (≈ 0.715 µM) |  | MIC (Staphylococcus aureus [11]): > 32 µg/mL; MIC [5]: > 32 µg/mL
15 | N#Cc1ccc(-c2ccc3c(c2)CN2C(=O)O[C@@H](CN)[C@@H]2O3)cn1 | 2.94 µg/mL (≈ 9.12 µM) | > 64 µg/mL | > 64 µg/mL | > 64 µg/mL | 
16 | CC(=O)NC[C@@H]1OC(=O)N2Cc3cc(F)c(N4CCOCC4)cc3O[C@@H]12 (racemic) | > 32 µg/mL |  |  |  | 
17 | NC[C@@H]1OC(=O)N2Cc3cc(N4CCOCC4)ccc3O[C@@H]12 | > 32 µg/mL |  |  |  | 
18 | CC(=O)NC[C@@H]1OC(=O)N2Cc3cc(F)c(-c4ccc(C#N)nc4)cc3O[C@@H]12 (racemic) | > 32 µg/mL | > 64 µg/mL | > 64 µg/mL | > 64 µg/mL | 
19 | N#Cc1ccc(-c2cc3c(cc2F)O[C@H]2[C@H](CN)OC(=O)N2C3)cn1 | 0.26 µg/mL (≈ 0.764 µM) |  |  |  | 
20 | CC(=O)NC[C@@H]1OC(=O)N2Cc3cc(-c4ccc(-c5nnn(C)n5)nc4)c(F)cc3O[C@@H]12 | 0.54 µg/mL (≈ 1.23 µM) | 0.125 µg/mL (≈ 0.284 µM) | 0.125 µg/mL (≈ 0.284 µM) | > 64 µg/mL | MIC (Staphylococcus aureus [11]): 0.5 µg/mL (≈ 1.14 µM); MIC [5]: 1 µg/mL (≈ 2.28 µM); MIC (Staphylococcus aureus [6]): 0.5 µg/mL (≈ 1.14 µM); MIC (Enterococcus): 0.25 µg/mL (≈ 0.569 µM); MIC (Enterococcus faecalis [12]): 0.5 µg/mL (≈ 1.14 µM); MIC (Enterococcus faecalis [13]): 1 µg/mL (≈ 2.28 µM); MIC (Enterococcus faecium [3]): 1 µg/mL (≈ 2.28 µM); MIC (Enterococcus faecium [4]): 2 µg/mL (≈ 4.55 µM); MIC (Staphylococcus capitis): 2 µg/mL (≈ 4.55 µM)
21 | NC[C@@H]1OC(=O)N2Cc3cc(N4CCOCC4)c(F)cc3O[C@@H]12 | > 32 µg/mL | > 64 µg/mL | > 64 µg/mL | > 64 µg/mL | 
